Key:
Gerbillinae [1] = assay: Inhibition of [Sar9, Met(O2)11]SP-induced foot tapping in sc dosed gerbil
Mustela putorius furo [2] = assay: Antiemetic activity against cisplatin-induced emesis in sc dosed ferrets; type: functional, organism-based
Summary of the method: (§1)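 Ferrets were given the test compound sc 30 min before cisplatin (10 mg/kg, ip). Retching and vomiting/gagging episodes were counted against vehicle control. Groups were n = 4–5, data are mean ± SEM, and Student's t-test was used. Results are given as ED90 (mg/kg, sc) or as % inhibition at the stated dose.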

[3] = Oral bioavailability in rat at 1 to 30 mg/kg; type: ADME, organism-based; settings: in vivo
Summary of the method: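 Rats received 1–30 mg/kg orally as the hydrochloride salt dissolved in water. Oral bioavailability was determined against iv data.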

Cytochrome P450 2D6 = Cytochrome P450 2D6 (Homo sapiens, UniProt P10635); assay: Binding affinity to human CYP2D6 using bufuralol as substrate; type: ADME
Cytochrome P450 2D6, sequence (P10635 whole entry): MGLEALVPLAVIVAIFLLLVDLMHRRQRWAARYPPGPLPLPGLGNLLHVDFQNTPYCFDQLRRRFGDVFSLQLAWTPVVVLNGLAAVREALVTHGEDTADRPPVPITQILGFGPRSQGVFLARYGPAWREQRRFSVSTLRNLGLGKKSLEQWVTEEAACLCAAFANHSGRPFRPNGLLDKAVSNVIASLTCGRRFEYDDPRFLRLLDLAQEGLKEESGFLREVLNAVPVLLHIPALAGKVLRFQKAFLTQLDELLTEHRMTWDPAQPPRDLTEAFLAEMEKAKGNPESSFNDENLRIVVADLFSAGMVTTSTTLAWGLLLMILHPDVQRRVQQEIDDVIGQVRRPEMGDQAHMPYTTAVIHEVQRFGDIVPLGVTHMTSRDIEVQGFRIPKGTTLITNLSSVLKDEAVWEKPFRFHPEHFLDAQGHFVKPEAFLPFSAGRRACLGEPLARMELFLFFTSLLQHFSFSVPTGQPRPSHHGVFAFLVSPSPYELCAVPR

Substance-P receptor = Substance-P receptor (Homo sapiens, UniProt P25103); assay: Displacement of [3H]SP from NK1 receptor in human IM9 cells
Substance-P receptor, sequence (P25103 whole entry): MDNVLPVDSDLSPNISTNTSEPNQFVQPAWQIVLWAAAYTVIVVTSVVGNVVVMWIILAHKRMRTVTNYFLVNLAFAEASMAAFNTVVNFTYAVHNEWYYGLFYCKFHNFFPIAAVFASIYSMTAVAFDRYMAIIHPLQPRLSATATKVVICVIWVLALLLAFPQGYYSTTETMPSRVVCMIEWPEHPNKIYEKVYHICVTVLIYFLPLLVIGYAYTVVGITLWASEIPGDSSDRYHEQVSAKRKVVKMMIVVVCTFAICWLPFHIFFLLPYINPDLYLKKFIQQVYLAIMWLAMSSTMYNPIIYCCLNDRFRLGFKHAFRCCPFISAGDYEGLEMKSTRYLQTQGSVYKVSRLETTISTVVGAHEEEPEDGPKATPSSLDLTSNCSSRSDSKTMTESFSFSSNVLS

Liver microsomes = assay: Metabolic stability in human liver microsome assessed as ratio of half life between CYP2D6-deficient microsome and CYP2D6-deficient microsome with addition of exogenous CYP2D6; type: ADME
Summary of the method: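 Half-lives were measured in CYP2D6-deficient human liver microsomes with and without added exogenous CYP2D6. The value is the ratio of the half-life without CYP2D6 to the half-life with it.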

CYP2D6 = CYP2D6 (Homo sapiens, UniProt P10635); assay: Inhibition of human CYP2D6 at 5 uM; type: ADME
CYP2D6, sequence (P10635 whole entry): as the sequence (P10635 whole entry) above

[4] = Oral bioavailability in dog at 5 mg/kg; type: ADME, organism-based, Canis lupus familiaris; settings: in vivo
Summary of the method: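 Dogs were dosed orally at 5 mg/kg as a water solution. Oral bioavailability was determined.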

[5] = Clearance in dog at 1 mg/kg, iv; type: ADME, organism-based, Canis lupus familiaris; set-up: dose 1 mg/kg, route intravenous; settings: in vivo
Summary of the method: (§2)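 Dogs received 1 mg/kg iv. Plasma clearance, steady-state volume of distribution and half-life were derived.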

[6] = Clearance in rat at 0.3 mg/kg, iv; type: ADME, organism-based; set-up: dose 0.3 mg/kg, route intravenous; settings: in vivo
Summary of the method: (§3)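 Rats received 0.3 mg/kg iv. Plasma clearance, steady-state volume of distribution and half-life were derived from plasma levels.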

[7] = Volume of distribution at steady state in rat at 0.3 mg/kg, iv; type: ADME, organism-based; set-up: dose 0.3 mg/kg, route intravenous; settings: in vivo, read-out: Vdss
Summary of the method: as §3

[8] = Half life in rat at 0.3 mg/kg, iv; type: ADME, organism-based; set-up: dose 0.3 mg/kg, route intravenous; settings: in vivo
Summary of the method: as §3

[9] = Volume of distribution at steady state in dog at 1 mg/kg, iv; type: ADME, organism-based, Canis lupus familiaris; set-up: dose 1 mg/kg, route intravenous; settings: in vivo, read-out: Vdss
Summary of the method: as §2

[10] = target: Sodium channel protein type 2 subunit alpha (Rattus norvegicus, UniProt P04775); assay: Displacement of [3H]batrachotoxinin from rat sodium channel type 2A subunit expressed in CHO-CNa2A cells […]; type: cell-based
Sodium channel protein type 2 subunit alpha, sequence (P04775 whole entry): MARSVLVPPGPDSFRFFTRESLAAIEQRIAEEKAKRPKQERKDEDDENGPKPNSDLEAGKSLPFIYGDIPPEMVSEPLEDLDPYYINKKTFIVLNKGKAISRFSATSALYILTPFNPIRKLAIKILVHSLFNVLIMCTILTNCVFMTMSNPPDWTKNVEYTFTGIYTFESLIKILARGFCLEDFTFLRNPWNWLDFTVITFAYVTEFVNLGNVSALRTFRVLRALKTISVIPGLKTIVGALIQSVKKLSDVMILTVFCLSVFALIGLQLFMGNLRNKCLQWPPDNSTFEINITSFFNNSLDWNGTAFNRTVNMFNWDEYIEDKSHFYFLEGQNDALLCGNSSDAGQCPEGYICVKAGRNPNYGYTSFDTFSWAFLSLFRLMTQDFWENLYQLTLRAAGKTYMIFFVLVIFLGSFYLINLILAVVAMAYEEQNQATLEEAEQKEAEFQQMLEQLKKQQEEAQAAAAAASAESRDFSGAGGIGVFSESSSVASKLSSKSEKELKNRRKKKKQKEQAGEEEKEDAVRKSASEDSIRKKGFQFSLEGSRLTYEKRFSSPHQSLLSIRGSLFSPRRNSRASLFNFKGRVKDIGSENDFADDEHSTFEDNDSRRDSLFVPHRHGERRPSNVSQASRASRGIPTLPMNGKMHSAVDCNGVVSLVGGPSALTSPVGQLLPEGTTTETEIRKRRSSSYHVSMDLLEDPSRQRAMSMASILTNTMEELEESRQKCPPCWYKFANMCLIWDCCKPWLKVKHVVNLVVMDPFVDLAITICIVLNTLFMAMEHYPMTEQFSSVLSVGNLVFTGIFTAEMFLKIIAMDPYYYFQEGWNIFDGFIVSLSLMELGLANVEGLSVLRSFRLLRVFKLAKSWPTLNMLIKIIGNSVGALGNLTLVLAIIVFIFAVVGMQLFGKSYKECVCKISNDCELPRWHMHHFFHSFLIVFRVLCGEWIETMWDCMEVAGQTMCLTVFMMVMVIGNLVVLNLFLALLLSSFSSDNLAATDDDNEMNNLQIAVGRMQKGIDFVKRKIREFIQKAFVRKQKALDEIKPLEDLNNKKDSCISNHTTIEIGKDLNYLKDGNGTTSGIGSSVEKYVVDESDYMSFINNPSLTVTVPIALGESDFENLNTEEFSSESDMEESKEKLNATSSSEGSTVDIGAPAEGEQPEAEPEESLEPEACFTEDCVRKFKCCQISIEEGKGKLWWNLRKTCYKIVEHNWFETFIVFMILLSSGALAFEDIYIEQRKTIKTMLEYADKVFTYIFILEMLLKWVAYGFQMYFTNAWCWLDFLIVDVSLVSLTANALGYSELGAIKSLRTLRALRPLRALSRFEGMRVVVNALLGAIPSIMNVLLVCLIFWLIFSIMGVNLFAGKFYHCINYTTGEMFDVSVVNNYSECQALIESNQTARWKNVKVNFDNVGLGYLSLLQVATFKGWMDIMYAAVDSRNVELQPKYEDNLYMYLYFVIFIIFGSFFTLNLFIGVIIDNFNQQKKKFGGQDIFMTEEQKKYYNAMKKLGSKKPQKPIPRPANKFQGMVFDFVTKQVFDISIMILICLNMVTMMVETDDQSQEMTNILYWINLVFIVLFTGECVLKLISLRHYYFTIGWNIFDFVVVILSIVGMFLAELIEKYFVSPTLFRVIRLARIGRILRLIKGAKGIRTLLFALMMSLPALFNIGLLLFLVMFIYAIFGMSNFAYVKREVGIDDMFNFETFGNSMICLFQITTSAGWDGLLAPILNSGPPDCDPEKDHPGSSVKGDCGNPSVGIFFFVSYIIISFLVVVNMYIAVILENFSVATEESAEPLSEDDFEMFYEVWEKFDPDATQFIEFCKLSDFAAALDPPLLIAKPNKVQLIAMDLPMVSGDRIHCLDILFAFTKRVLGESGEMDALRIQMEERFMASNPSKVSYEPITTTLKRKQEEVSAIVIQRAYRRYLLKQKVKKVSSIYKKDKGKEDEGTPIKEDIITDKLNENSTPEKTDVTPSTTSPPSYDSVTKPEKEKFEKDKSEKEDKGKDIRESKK

[11] = Displacement of [3H]desmethoxyverapamil from L-type calcium channel
[12] = Half life in dog at 1 mg/kg, iv; type: ADME, organism-based, Canis lupus familiaris; set-up: dose 1 mg/kg, route intravenous; settings: in vivo
Summary of the method: as §2

[13] = target: Substance-P receptor (Cavia porcellus) (UniProt P30547); assay: Activity at NK1 receptor in po dosed guinea pig ureter assessed as capsaicin-induced plasma protein leakage; type: organism-based
Substance-P receptor (Cavia porcellus), sequence (P30547 whole entry): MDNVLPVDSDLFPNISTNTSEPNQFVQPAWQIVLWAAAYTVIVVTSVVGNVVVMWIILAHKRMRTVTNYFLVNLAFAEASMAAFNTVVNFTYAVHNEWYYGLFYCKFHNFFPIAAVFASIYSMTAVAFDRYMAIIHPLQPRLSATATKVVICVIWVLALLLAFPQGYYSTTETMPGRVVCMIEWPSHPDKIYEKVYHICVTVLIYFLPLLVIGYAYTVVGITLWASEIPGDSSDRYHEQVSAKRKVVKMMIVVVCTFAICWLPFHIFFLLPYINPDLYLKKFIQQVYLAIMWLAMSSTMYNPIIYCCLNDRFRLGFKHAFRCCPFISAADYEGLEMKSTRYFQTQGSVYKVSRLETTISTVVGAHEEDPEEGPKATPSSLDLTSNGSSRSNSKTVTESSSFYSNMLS
Summary of the method: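 Guinea pigs were dosed orally. Capsaicin (30 µM) was given ip and caused plasma protein leakage in the ureter, taken as activation of peripheral NK1 receptors. Inhibition was measured across doses, and the ED50 was derived in mg/kg, po.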

Gerbillinae [14] = assay: Inhibition of [Sar9, Met(O2)11]SP-induced foot tapping in gerbil at 1 mg/kg, sc relative to CP-122721; settings: Gerbillinae, sc; for inhibition in vivo at 1 mg/kg: route subcutaneous
Mustela putorius furo [15] = assay: Antiemetic activity against cisplatin-induced emesis in ferrets at 0.3 mg/kg, sc; type: functional; settings: route subcutaneous
Summary of the method: as §1

Mustela putorius furo [16] = assay: Antiemetic activity against cisplatin-induced emesis in ferrets at 0.1 mg/kg, sc; type: functional; settings: route subcutaneous
Summary of the method: as §1

Gerbillinae [17] = assay: Inhibition of [Sar9, Met(O2)11]SP-induced foot tapping in gerbil at 0.1 mg/kg, sc relative to CP-122721; settings: Gerbillinae, sc
[18] = Mustela putorius, sc, read-out: ED90

With COc1ccc(OC(F)(F)F)cc1CN[C@H]1CCCN[C@H]1c1ccccc1 the ED50 (Gerbillinae [1]) was 0.28 mg/kg, the ED100 (Mustela putorius furo [2]) was “>=0.3 mg kg-1” and the ED90 (Mustela putorius furo [2]; [18]) was 0.09 mg/kg.

For COc1cc2c(cc1CN[C@H]1CCCN[C@H]1c1ccccc1)[C@](C)(C(F)(F)F)OCC2.Cl.Cl, the bioavailability [3] was < 1%.

COc1ccc(C(C)(C)C(F)(F)F)cc1CN[C@H]1CCCN[C@H]1c1ccccc1 gave a Ki (Cytochrome P450 2D6) of 1340 nM, an IC50 (Substance-P receptor) of 0.2 nM and an ED50 (Gerbillinae [1]) of 0.12 mg/kg. For the same compound, the Ratio (Liver microsomes) was 1.16, the inhibition at 5 µM (CYP2D6) was 54.8% and the ED100 (Mustela putorius furo [2]) was 1 mg/kg. It also gave an ED90 (Mustela putorius furo [2]; [18]) of 0.21 mg/kg.

Compound COc1cc2c(cc1CN[C@H]1CCCN[C@H]1c1ccccc1)[C@](C)(C(F)(F)F)OCC2.O has a bioavailability [4] of 9.8%.

COc1cc2c(cc1CN[C@H]1CCCN[C@H]1c1ccccc1)[C@@](C)(C(F)(F)F)OCC2 showed an IC50 (Substance-P receptor) of 0.34 nM.

COc1ccc(CC(F)(F)F)cc1CN[C@H]1CCCN[C@H]1c1ccccc1 showed a Ki (Cytochrome P450 2D6) of 70 nM, an IC50 (Substance-P receptor) of 0.9 nM and an ED50 (Gerbillinae [1]) of 0.03 mg/kg. The Ratio (Liver microsomes) was 4.25, the inhibition at 5 µM (CYP2D6) was 95.6% and the ED90 (Mustela putorius furo [2]) was < 0.1 mg/kg. For the same compound, the ED100 (Mustela putorius furo [2]) was 0.1 mg/kg.

For COc1cc2c(cc1CN[C@H]1CCCN[C@H]1c1ccccc1)[C@](C)(C(F)(F)F)OCC2 [listing 1 of 2 here], the clearance [5] was 31.7 mL/min/kg, the clearance [6] was 11 mL/min/kg and the Vd [7] was 7 L/kg. For the same compound, the IC50 (Substance-P receptor) was < 0.1 nM, the Ki (Substance-P receptor) was 0.2 nM and the ED50 (Gerbillinae [1]) was 0.043 mg/kg. It also gave a half-life [8] of 8.8 h, a Vd [9] of 11 L/kg and an IC50 [10] of 48 nM. It also gave an ED90 (Mustela putorius furo [2]; [18]) of 0.07 mg/kg, an IC50 [11] of 164 nM and a half-life [12] of 3.8 h.

In the case of COc1ccc(C(C(F)(F)F)C(F)(F)F)cc1CN[C@H]1CCCN[C@H]1c1ccccc1, the Ki (Cytochrome P450 2D6) is reported as 2100 nM, the IC50 (Substance-P receptor) is reported as < 0.1 nM and the ED50 (Gerbillinae [1]) is reported as 0.33 mg/kg. It also gave a Ratio (Liver microsomes) of 2, an inhibition at 5 µM (CYP2D6) of 43.1% and an ED100 (Mustela putorius furo [2]) of 0.9 mg/kg. The ED90 (Mustela putorius furo [2]; [18]) was 0.48 mg/kg.

For COc1cc2c(cc1CN[C@H]1CCCN[C@H]1c1ccccc1)[C@](C)(C(F)(F)F)OCC2 [listing 2 of 2 here], the ED50 [13] was 0.005 mg/kg.

With COc1ccc(C(OC)C(F)(F)F)cc1CN[C@H]1CCCN[C@H]1c1ccccc1 (mixture of isomers) the IC50 (Substance-P receptor) was < 0.1 nM, the inhibition in vivo at 1 mg/kg (Gerbillinae [14]) was 67% and the inhibition at 5 µM (CYP2D6) was 92.9%.

Work on COc1ccc(C(F)C(F)(F)F)cc1CN[C@H]1CCCN[C@H]1c1ccccc1 (mixture of isomers) yielded an inhibition in vivo at 0.3 mg/kg (Mustela putorius furo [15]) of 97%, an IC50 (Substance-P receptor) of 0.7 nM and an ED50 (Gerbillinae [1]) of 0.16 mg/kg. The Ratio (Liver microsomes) was 1.83, the inhibition at 5 µM (CYP2D6) was 46.6% and the inhibition in vivo at 0.1 mg/kg (Mustela putorius furo [16]) was 97%.

With COc1ccc(C(C)(F)C(F)(F)F)cc1CN[C@H]1CCCN[C@H]1c1ccccc1 (mixture of isomers) the IC50 (Substance-P receptor) was < 0.1 nM, the inhibition in vivo at 1 mg/kg (Gerbillinae [14]) was 57% and the inhibition in vivo at 0.1 mg/kg (Gerbillinae [17]; dose 0.1 mg/kg, route subcutaneous) was 30%.

With COc1cc2c(cc1CN[C@H]1CCCN[C@H]1c1ccccc1)C(C(F)(F)F)OC2 (mixture of isomers) the IC50 (Substance-P receptor) was < 0.1 nM, the inhibition at 5 µM (CYP2D6) was 66.4% and the % inhibition at 0.1 mg/kg (Gerbillinae [17]) was 84%. The inhibition in vivo at 0.1 mg/kg (Mustela putorius furo [16]) was 99%.

In the case of COc1cc2c(cc1CN[C@H]1CCCN[C@H]1c1ccccc1)C(C)(C(F)(F)F)CC2 (mixture of isomers), the IC50 (Substance-P receptor) is reported as < 0.1 nM, the % inhibition at 1 mg/kg (Gerbillinae [14]) is reported as 80% and the % inhibition at 0.1 mg/kg (Gerbillinae [17]) is reported as 68%.

— ChEMBL document CHEMBL1155909, “Discovery and stereoselective synthesis of the novel isochroman neurokinin-1 receptor antagonist 'CJ-17,493'” (Bioorg Med Chem, 2008)
